Laboratory results: ChEMBL document CHEMBL6083205, “A comprehensive apoptotic assessment of niloticin in cervical cancer cells: a tirucallane-type triterpenoid from Aphanamixis polystachya (Wall.) Parker” (RSC Med Chem, 2024)
Active and inactive are the calls of the source. No cut-off for these calls is given here.

Key:
HeLa [1] = assay: Induction of cell cycle arrest in human HeLa cells assessed as proportion of cell accumulation at G2 phase at 7 uM by propidium iodide staining based flow cytometry (reference value: 8.7%); format: functional
HeLa [2] = assay: Induction of apoptosis in human HeLa cells assessed as increase in caspase-9 activation at 7 to 11 uM by fluorometric assay; format: functional, cell-based; details: dose 7-11 µM
Procedure, shortened: (§1)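 HeLa seeded at 3 × 10^6 in 6-well plates, treated at 7 and 11 μM; caspase-3, -8 and -9 activity each measured by fluorometric kit per manufacturer's protocol; fluorescence read at ex 400 nm / em 505 nm; fold change versus control; mean ± SD.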

HeLa [3] = assay: Induction of cell cycle arrest in human HeLa cells assessed as proportion of cell accumulation at subG0 phase at 11 uM by propidium iodide staining based flow cytometry (reference value: 7.6%); format: functional
HeLa [4] = assay: Induction of apoptosis in human HeLa cells assessed as proportion of viable cells at 11 uM by AnnexinV-FITC/PI staining based FACS analysis (reference value: 77.7%); format: functional
HeLa [5] = assay: Induction of cell cycle arrest in human HeLa cells assessed as downregulation of Cyclin B1 protein expression at 7 to 11 uM by western blot analysis; format: functional, cell-based; details: dose 7-11 µM
Procedure, shortened: (§2)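 Protein extracted from treated and untreated HeLa, BCA-quantified and normalised; SDS-PAGE, PVDF transfer, 5% skim milk block; primary antibodies 18 h at 4 °C, HRP secondary; chemiluminescent detection of Cdk-2, cyclin A2, cyclin B1, Cdc-25 with β-actin loading control.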

HeLa [6] = assay: Induction of cell cycle arrest in human HeLa cells assessed as proportion of cell accumulation at G1 phase at 7 uM by propidium iodide staining based flow cytometry (reference value: 67.7%); format: functional
HeLa [7] = assay: Induction of cell cycle arrest in human HeLa cells assessed as proportion of cell accumulation at S phase at 11 uM by propidium iodide staining based flow cytometry (reference value: 15.9%); format: functional
HeLa [8] = assay: Induction of apoptosis in human HeLa cells assessed as proportion of necrotic cells at 7 uM by AnnexinV-FITC/PI staining based FACS analysis (reference value: 3.4%); format: functional
HeLa [9] = assay: Induction of mitochondrial membrane potential depolarization in human HeLa cells assessed as increase in JC-1 monomers by measuring increase in green fluorescence intensity at 7 to 11 uM incubated for 24 hrs by JC-1 staining based fluorescence microscopic analysis; format: functional, cell-based; details: dose 7-11 µM
Procedure, shortened: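 HeLa treated for 24 h, then stained with JC-1 dye; red aggregate and green monomer fluorescence imaged on inverted microscope with FITC filter; aggregate-to-monomer ratio calculated relative to control; mean ± SD; scale bar 50 μm.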

HeLa [10] = assay: Inhibition of colony formation in human HeLa cells assessed as decrease in number of colonies formed at 3 to 6 uM incubated for 9 days by crystal violet staining based microscopic analysis; format: functional, cell-based; details: dose 3-6 µM, time 9.0 day
Procedure, shortened: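 HeLa seeded at 1 × 10^3 cells in 6-well plates; after attachment treated at 3 and 6 μM and grown 9 days at 37 °C; fixed in 70% methanol, stained with 0.3% crystal violet, PBS-washed; colonies imaged and counted by image analysis.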

HeLa [11] = assay: Induction of apoptosis in human HeLa cells assessed as DNA fragmentation at 7 to 11 uM incubated for 24 hrs by ethidium bromide staining based agarose gel electrophoresis analysis; format: functional, cell-based; details: dose 7-11 µM
Procedure, shortened: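 HeLa treated at 7 and 11 μM; genomic DNA isolated by kit, quantified by nanodrop and normalised; run on 0.8% agarose at 80 V, stained with ethidium bromide; laddering imaged by gel documentation.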

MDA-MB-231 = assay: Antiproliferative activity against human MDA-MB-231 cells assessed as inhibition of cell growth incubated for 24 hrs by MTT assay; format: functional, cell-based; details: MDA-MB-231, 24 h
Procedure, shortened: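 Cells kept in DMEM with 10% FBS and 1% antibiotic-antimycotic at 37 °C and 5% CO2. Seeded at 8 × 10^3 cells per 100 μL and left 24 h, then exposed 24 h to 5, 10, 20, 50 or 100 μM. MTT at 0.5 mg/mL in HBSS was added for 2–4 h at 37 °C in the dark. Formazan was dissolved in DMSO, A570 was read, and IC50 was derived.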

SiHa = assay: Antiproliferative activity against human SiHa cells assessed as inhibition of cell growth incubated for 24 hrs by MTT assay; format: functional, cell-based
Procedure, shortened: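 Cervical squamous carcinoma cells were seeded at 8 × 10^3 cells per 100 μL and incubated 24 h before compound was added (5–100 μM). After 24 h exposure, cells were washed and given 0.5 mg/mL MTT in HBSS for 2–4 h at 37 °C in the dark. Formazan was solubilised in DMSO, absorbance read at 570 nm, and IC50 determined.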

[12] = Cytotoxicity against human MCF-10A cells assessed as inhibition of cell growth incubated for 24 hrs by MTT assay; format: toxicity, cell-based
Procedure, shortened: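 Non-tumorigenic breast epithelial line grown in MEGM with 5% horse serum at 37 °C and 5% CO2. Plated at 8 × 10^3 cells per well and treated 24 h later for 24 h at 5–100 μM. MTT (0.5 mg/mL in HBSS) was applied for 2–4 h at 37 °C in the dark, then DMSO. Read at 570 nm for IC50.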

HeLa [13] = assay: Induction of apoptosis in human HeLa cells assessed as proportion of early apoptotic cells at 7 uM by AnnexinV-FITC/PI staining based FACS analysis (reference value: 4.5%); format: functional
HeLa [14] = assay: Induction of cell cycle arrest in human HeLa cells assessed as downregulation of Cdc25 protein expression at 7 to 11 uM by western blot analysis; format: functional, cell-based; details: dose 7-11 µM; procedure, shortened: as §2
HeLa [15] = assay: Induction of cell cycle arrest in human HeLa cells assessed as proportion of cell accumulation at G2 phase at 11 uM by propidium iodide staining based flow cytometry (reference value: 8.7%); format: functional
HeLa [16] = assay: Induction of apoptosis in human HeLa cells assessed as increase in caspase-8 activation at 7 to 11 uM by fluorometric assay; format: functional, cell-based; details: dose 7-11 µM; procedure, shortened: as §1
HeLa [17] = assay: Induction of apoptosis in human HeLa cells assessed as proportion of late apoptotic cells at 11 uM by AnnexinV-FITC/PI staining based FACS analysis (reference value: 14.5%); format: functional
HeLa [18] = assay: Induction of apoptosis in human HeLa cells assessed as fold increase in caspase-3 activation at 7 to 11 uM by fluorometric assay relative to control; format: functional; details: dose 7-11 µM; procedure, shortened: as §1

## C[C@@H](C[C@@H](O)[C@@H]1OC1(C)C)[C@@H]1CC[C@]2(C)C3=CC[C@H]4C(C)(C)C(=O)CC[C@]4(C)[C@H]3CC[C@@]12C
HeLa [1]
  Activity: 5.4%
HeLa [2]
  Activity: Active
HeLa [3]
  Activity: 39.5%
HeLa [4]
  Activity: 29.6%
HeLa [5]
  Activity: Active
HeLa [6]
  Activity: 64%
HeLa [7]
  Activity: 9.8%
HeLa [8]
  Activity: 0.7%
HeLa [9]
  Activity: Active
HeLa [10]
  inhibition: Dose-dependent-effect
HeLa [11]
  Activity: Active
MDA-MB-231
  IC50: 23.9 µM
SiHa
  IC50: 16.2 µM
[12]
  IC50 at 24 h: 83.3 µM
HeLa [13]
  Activity: 50.9%
HeLa [14]
  Activity: Active
HeLa [15]
  Activity: 6.2%
HeLa [16]
  Activity: Active
HeLa [17]
  Activity: 50.1%
HeLa [18]
  fold change (FC): 3
